Compounds with a hit are over-represented: about 3.4% of the library has one in this group of screens.
CHT block: human CHT choline transport inhibition; Q9GZV3; CHT-expressing cells, membrane potential dye, choline response; active compounds read low; B-score at 10 µM; 310,000 tested, 0.86% active; AID 488975;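 active = B-score over 3 SD under the library average, and starting fluorescence ratio not unusually high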;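 also: choline stimulus applied at its EC90 after an EC20 pre-addition; B-score computed on integrated fluorescence ratio after choline addition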
Target sequence (Q9GZV3 whole entry, looked up): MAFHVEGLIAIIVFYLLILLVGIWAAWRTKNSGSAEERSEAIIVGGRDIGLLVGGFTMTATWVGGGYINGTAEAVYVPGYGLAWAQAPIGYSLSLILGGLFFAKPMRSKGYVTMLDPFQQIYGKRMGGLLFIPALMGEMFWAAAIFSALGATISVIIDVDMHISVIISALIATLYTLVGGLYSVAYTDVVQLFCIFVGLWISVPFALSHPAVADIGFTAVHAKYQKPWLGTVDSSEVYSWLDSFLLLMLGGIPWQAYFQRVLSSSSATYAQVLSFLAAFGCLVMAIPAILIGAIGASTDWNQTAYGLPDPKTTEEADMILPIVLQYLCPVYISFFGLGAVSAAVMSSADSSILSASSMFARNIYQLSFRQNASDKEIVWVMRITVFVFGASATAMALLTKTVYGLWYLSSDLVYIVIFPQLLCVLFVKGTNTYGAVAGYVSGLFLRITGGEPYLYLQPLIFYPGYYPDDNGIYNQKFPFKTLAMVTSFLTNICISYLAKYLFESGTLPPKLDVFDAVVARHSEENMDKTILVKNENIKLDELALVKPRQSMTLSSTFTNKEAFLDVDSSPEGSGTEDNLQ
IMP-1 inh: blocks Pseudomonas aeruginosa IMP-1 metallo-beta-lactamase; purified IMP-1, nitrocefin hydrolysis, epi-absorbance fluorescence; inhibition, % at 5.6 µM; 290,000 tested, 0.45% active;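 active = inhibition above the mean plus 3 SD of all compounds in the same screening run, cut at about 4.5% in these data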
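Assay system: purified recombinant IMP-1 beta-lactamase. Input: IMP-1 0.2 nM before substrate addition. Buffer or medium: Zinc- and detergent-supplemented HEPES buffer, pH 7.1. Schedule: 25 °C, 15 min preincubation, 25 min reaction. Signal: Epi-absorbance fluorescence, 480 nm excitation, 530 nm emission. Evaluation: percent inhibition from optical density relative to buffer-blank wells.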
ANO1 block: blocks the mouse calcium-activated chloride channel TMEM16A. HEK293 TMEM16A/YFP iodide influx fluorescence, ionomycin. Q8BHY3. AID 588511. normalized B-score (activity score, 25-100; higher = stronger inhibition) at 10 µM. 310,000 tested, 1.2% active;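 active = ratio plate-corrected score three or more library SD toward inhibition, starting fluorescence score within five deviations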;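 also: score derived from kinetic fluorescence span divided by baseline fluorescence per well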
TMEM16A act: mouse TMEM16A channel activation, primary screen. B-score at 10 µM. 340,000 tested, 0.3% active. AID 623877. Q8BHY3. HEK293 TMEM16A/YFP-H148Q/I152L, iodide quench fluorescence; active compounds read low;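 active = fluorescence-ratio B-score plate-corrected deviation score at least 3 library SD below zero, with starting fluorescence score within 5 deviations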;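 also: channel opened by trigger with iodide after compound preincubation; score built on the fluorescence ratio of max minus min over baseline; more negative score means more quench and so TMEM16A activation or potentiation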
CHT PAM: allosteric activators of human choline transporter CHT; Q9GZV3; CHT-expressing cells, membrane potential dye, choline EC20; active compounds read high; LV-AA mutant CHT in HEK293 cells; B-score at 10 µM; 310,000 tested, 0.49% active;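 active = initial fluorescence not abnormally high and integrated response B-score, plate-corrected, over 3 SD above library mean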
VIM-2 inh: inhibitors of Pseudomonas aeruginosa VIM-2 metallo-beta-lactamase; inhibition, % at 5.6 µM; purified VIM-2, nitrocefin hydrolysis, epi-absorbance fluorescence; AID 1527; 290,000 tested, 0.89% active;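 active = inhibition above the mean of all tested compounds plus 3 SD, cutoff set per screening run, cut at about 7.5% in these data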;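 also: red hydrolysis product quenches plate fluorescence so inhibitors raise well fluorescence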
A number is an active result.

For CCOC(=O)c1c(NC(C)=O)sc2c(OCC(O)CNC(C)(C)C)c(Br)ccc12 (stereo unspecified) the results were CHT block inactive, IMP-1 inh inactive, ANO1 block inactive, TMEM16A act -7.1, CHT PAM inactive and VIM-2 inh inactive.
Screening Cc1cc(-c2n[nH]c(=S)n2-c2ccccc2C)cs1 returned CHT block inactive, IMP-1 inh inactive, ANO1 block inactive, TMEM16A act inactive, CHT PAM inactive and VIM-2 inh 10.6.
Screening CCN(CC)c1ccc(/C=N/OCC(=O)Nc2cccc(C)c2)cc1 returned CHT block inactive, IMP-1 inh inactive, ANO1 block 25, TMEM16A act inactive, CHT PAM inactive and VIM-2 inh inactive.
COc1ccc2nc3cccc(OC)c3nc2c1 was read as CHT block inactive, IMP-1 inh inactive, ANO1 block inactive, TMEM16A act inactive, CHT PAM inactive and VIM-2 inh 7.7.
NC(=S)Nc1cccc2cccnc12 was read as CHT block inactive, IMP-1 inh inactive, ANO1 block inactive, TMEM16A act inactive, CHT PAM inactive and VIM-2 inh inactive.
Screening Cc1ccc(N=c2c([N+](=O)[O-])nn(-c3ccc(Cl)cc3)n2O)cc1C returned CHT block inactive, IMP-1 inh 11.6, ANO1 block inactive, TMEM16A act inactive, CHT PAM inactive and VIM-2 inh inactive.
For NS(=O)(=O)c1ccc(NC(=O)CN2CCCN(S(=O)(=O)c3ccc(F)cc3)CC2)cc1 the results were CHT block inactive, IMP-1 inh inactive, ANO1 block inactive, TMEM16A act -7.78, CHT PAM inactive and VIM-2 inh inactive.
CCOC(=O)c1cnc2c(C)c(Cl)ccc2c1N1CCOCC1 was read as CHT block inactive, IMP-1 inh inactive, ANO1 block inactive, TMEM16A act inactive, CHT PAM inactive and VIM-2 inh inactive.
For COc1ccc(C(=O)Oc2ccc[nH]c2=O)cc1 the results were CHT block inactive, IMP-1 inh inactive, ANO1 block inactive, TMEM16A act inactive, CHT PAM inactive and VIM-2 inh inactive.
For Cc1ccc(NC(=O)CNc2ccccc2N2CCCC2=O)cc1S(=O)(=O)N1CCCCC1 the results were TMEM16A act inactive.
`CCCCC(=O)OCC(=O)N1N=C(c2c[nH]c3ccccc23)C(O)C1c1ccc(OC)cc1` (stereo unspecified) gave CHT block inactive, IMP-1 inh inactive, ANO1 block 25, TMEM16A act inactive, CHT PAM inactive and VIM-2 inh inactive.
For COCCNC(=O)CN1C(=O)/C(=C/c2ccccc2)Oc2ccc(C(C)(C)C)cc21 the results were CHT block inactive, IMP-1 inh inactive, ANO1 block inactive, TMEM16A act inactive, CHT PAM inactive and VIM-2 inh inactive.
Screening COc1ccc(S(=O)(=O)N2CCOC2CNC(=O)C(=O)NCc2ccc3c(c2)OCO3)cc1 (stereo unspecified) returned CHT block inactive, IMP-1 inh inactive, ANO1 block inactive, TMEM16A act inactive, CHT PAM inactive and VIM-2 inh inactive.
`C=CCN1C(c2ccc(Br)cc2)=CS/C1=C(/C#N)c1nnc(N2CCOCC2)n1-c1ccccc1` gave CHT block inactive, IMP-1 inh inactive, ANO1 block inactive, TMEM16A act inactive, CHT PAM inactive and VIM-2 inh inactive.
CN1CCN(CCCNC(=O)c2ccc(CSCc3cccc(Cl)c3)o2)CC1 was read as CHT block inactive, IMP-1 inh 6.8, ANO1 block inactive, CHT PAM inactive and VIM-2 inh inactive.
Cc1ccccc1NC(=O)CSc1nc(N)c(C#N)c(-c2cccs2)c1C#N was read as CHT block inactive, IMP-1 inh 12.3, ANO1 block inactive, TMEM16A act inactive, CHT PAM inactive and VIM-2 inh inactive.
For CCOC(=O)CSC1=C(C#N)C(=O)NC(c2ccc(OC)c(OC)c2)S1 (stereo unspecified) the results were CHT block inactive, IMP-1 inh inactive, ANO1 block 25, TMEM16A act inactive, CHT PAM inactive and VIM-2 inh inactive.
Screening O=C1CCCN1CCCN=c1c([N+](=O)[O-])nn(-c2ccc(Cl)cc2)n1O returned IMP-1 inh inactive, TMEM16A act -41.6 and VIM-2 inh inactive.
O=[N+]([O-])c1cc([N+](=O)[O-])c2nonc2c1Nc1ccccc1O was read as CHT block inactive, IMP-1 inh inactive, ANO1 block 100, TMEM16A act inactive, CHT PAM inactive and VIM-2 inh inactive.
O=C(Nc1nncs1)c1cc(S(=O)(=O)N2CCCCC2)ccc1Cl was read as CHT block inactive, IMP-1 inh inactive, ANO1 block inactive, TMEM16A act inactive, CHT PAM inactive and VIM-2 inh inactive.
O=C1COc2ccc(S(=O)(=O)NCc3ccc(Cl)cc3)cc2N1 was read as CHT block inactive, IMP-1 inh inactive, ANO1 block inactive, TMEM16A act inactive, CHT PAM inactive and VIM-2 inh inactive.
`CC(=O)CSc1nnc(-c2ccc3c(c2)OCO3)o1` gave CHT block inactive, IMP-1 inh inactive, ANO1 block inactive, TMEM16A act -16, CHT PAM inactive and VIM-2 inh inactive.
CCCS(=O)(=O)N1CCCC(C(=O)NCC2CCCO2)C1 (stereo unspecified) was read as CHT block inactive, IMP-1 inh 4.9, ANO1 block inactive, TMEM16A act inactive, CHT PAM inactive and VIM-2 inh inactive.
Screening Cc1cccc2sc(NC(=O)C3CSC4(C)CCC(=O)N34)nc12 (stereo unspecified) returned CHT block inactive, IMP-1 inh inactive, ANO1 block inactive, TMEM16A act inactive, CHT PAM inactive and VIM-2 inh inactive.
Screening CCCCc1ccc(NC(=S)NCc2cccs2)cc1 returned CHT block inactive, IMP-1 inh inactive, ANO1 block 100, TMEM16A act inactive, CHT PAM inactive and VIM-2 inh inactive.
For CN(C)c1ccc(-c2nn3c(-c4ccccc4Cl)nnc3s2)cc1 the results were CHT block inactive, IMP-1 inh inactive, ANO1 block inactive, TMEM16A act inactive, CHT PAM inactive and VIM-2 inh inactive.
COc1ccc(Nc2nnc(-c3ccncc3)s2)cc1Cl was read as CHT block inactive, IMP-1 inh 17.0, ANO1 block inactive, TMEM16A act inactive, CHT PAM inactive and VIM-2 inh inactive.
For CN(C)CCC(C(=O)c1ccccc1)c1ccccn1 (stereo unspecified) the results were TMEM16A act inactive.
For CN1C(=O)c2cccc3c(S(=O)(=O)Nc4ccc(O)c(C(=O)O)c4)ccc1c23 the results were CHT block inactive, IMP-1 inh inactive, ANO1 block inactive, TMEM16A act inactive, CHT PAM inactive and VIM-2 inh 12.
